Reference: PMC9989852 (Food and chemical toxicology : an international journal …, 2022)
Values joined by “and” are separate entries in the source; they are usually repeats but may differ in a detail not shown here. Equal values may be shown once.

Legend:
Type in all cases: in vivo, B6C3F1 mice
spleen = test: Spleen phenotyping by flow cytometry after 28-day dermal exposure; conditions: 28 days
Procedure, shortened: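 Female B6C3F1 mice (5/group) received 25 μl/ear daily to the dorsal ears in acetone. About 24 h after the last dose, tissues went into RPMI: both auricular dLNs, half spleen and one ear pinna. Single-cell suspensions were acquired on an LSR II, with populations gated per supplemental strategy and FMO gating controls. Results are mean ± SE, n=5, by one-way ANOVA.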

ear pinna [1] = test: Skin; conditions: dermal, 28 days
Procedure, shortened: (§1)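 Dosing was daily topical to both dorsal ears (25 μl/ear, acetone vehicle) in female B6C3F1 mice. Liver caudate lobe or half ear pinna was stored in RNAlater and homogenized in RLT buffer. RNA was isolated on RNeasy columns with DNase, and 1–2 μg was reverse-transcribed. TaqMan real-time PCR was read as 2−ΔΔCT vs vehicle, normalized to β-actin. Statistics: ANOVA/Dunnett's, or Kruskal-Wallis/Dunn's for unequal variance.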

ear pinna [2] = test: Ear; conditions: dermal, 28 days, mice affected of 5
Procedure, shortened: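 Female B6C3F1 mice (5/group) received 25 μl/ear on the dorsal ear surfaces daily, with acetone as vehicle. Tissues were formalin-fixed about 24 h after the last dose: liver remainder, half spleen, right kidney and half ear pinna. Sections were paraffin-embedded, cut at 5 μm and stained with H&E. A veterinary pathologist read them per STP guideline and graded 1 (minimal) to 5 (severe) by extent.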

liver (caudate) = test: Liver gene expression; conditions: dermal, 28 days
Procedure, shortened: as §1

[3] = PFAS concentration in pooled urine; conditions: 5%, dermal, 28 days; 5 pooled samples
Procedure, shortened: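 Urine was caught in a weigh boat as it was excreted during CO2 euthanasia, about 24 h after the final daily ear dose (25 μl/ear, acetone vehicle; female B6C3F1 mice). The 5 mice per group were pooled, with variable volume. Samples underwent solid-phase extraction and LC/MS/MS, as linear isomer for short-chain analytes and linear plus branched for the comparator. Each group gave a single value without statistics.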

## O=C(O)C(F)(F)C(F)(F)C(F)(F)C(F)(F)F [PFPeA, perfluoropentanoic acid]
spleen; 1.25%
  spleen NK cell frequency: increase
spleen; 2.5%
  spleen MFI of CD86 on B-cells: increase
  spleen MFI of MHCII on B-cells: increase
  spleen NK cell frequency: increase
  spleen number of CD4^+ T-cells: significant decrease
  spleen number of CD11b + Ly6C− cells: significant decrease
spleen; 5%
  spleen MFI of CD86 on B-cells: increase
  spleen MFI of MHCII on B-cells: increase
  spleen NK cell frequency: increase
Ear pinna [1]; 1.25%
  skin Krt10 gene expression: increased
  skin Pparγ gene expression: decreased
Ear pinna [1]; 1.25–5%
  skin Pparδ gene expression: no changes
Ear pinna [1]; 2.5%
  skin Krt10 gene expression: increased
  skin Pparγ gene expression: decreased
Ear pinna [1]; 5%
  skin Flg gene expression: increased
  skin Il6 gene expression, increase: 2.5 fold
  skin Krt10 gene expression: increased
  skin PPARα gene expression: decreased
  skin Pparγ gene expression: decreased
  skin S100a7a gene expression, increase: 42.5 fold
  skin Serpine1 gene expression, increase: 3 fold
  skin Tslp gene expression, increase: 3 fold
Ear pinna [2]; 1.25%
  Ear: Degeneration/regeneration, cartilage, focal, Mild (incidence): 0
  Ear: Fibrosis, dermis, focal, Minimal (incidence): 0
  Ear: Hyperkeratosis, epidermis, focal, Mild (incidence): 0
  Ear: Hyperkeratosis, epidermis, focal, Minimal (incidence): 0
  Ear: Hyperplasia, epidermis, focal, Mild (incidence): 0
  Ear: Hyperplasia, epidermis, focal, Minimal (incidence): 0
  Ear: Inflammation, mixed cell, dermis, Minimal (incidence): 0
  Ear: Inflammation, mononuclear cell, dermis, Minimal (incidence): 0
  Ear: Necrosis, epidermis, multifocal, Minimal (incidence): 0
Ear pinna [2]; 2.5%
  Ear: Degeneration/regeneration, cartilage, focal, Mild (incidence): 0
  Ear: Fibrosis, dermis, focal, Minimal (incidence): 0
  Ear: Hyperkeratosis, epidermis, focal, Mild (incidence): 0
  Ear: Hyperkeratosis, epidermis, focal, Minimal (incidence): 0
  Ear: Hyperplasia, epidermis, focal, Mild (incidence): 0
  Ear: Hyperplasia, epidermis, focal, Minimal (incidence): 4/5 and 4
  Ear: Inflammation, mixed cell, dermis, Minimal (incidence): 2/5 and 2
  Ear: Inflammation, mononuclear cell, dermis, Minimal (incidence): 0
  Ear: Necrosis, epidermis, multifocal, Minimal (incidence): 0
Ear pinna [2]; 5%
  Ear: Degeneration/regeneration, cartilage, focal, Mild (incidence): 0
  Ear: Fibrosis, dermis, focal, Minimal (incidence): 4/5 and 4
  Ear: Hyperkeratosis, epidermis, focal, Mild (incidence): 0
  Ear: Hyperkeratosis, epidermis, focal, Minimal (incidence): 2/5 and 2
  Ear: Hyperplasia, epidermis, focal, Mild (incidence): 3/5 and 3
  Ear: Hyperplasia, epidermis, focal, Minimal (incidence): 2/5 and 2
  Ear: Inflammation, mixed cell, dermis, Minimal (incidence): 4/5 and 4
  Ear: Inflammation, mononuclear cell, dermis, Minimal (incidence): 0
  Ear: Necrosis, epidermis, multifocal, Minimal (incidence): 0
Liver (caudate); 2.5%
  liver Pltp gene expression: increase
  liver Pparδ expression: decreasing
  liver Serpine1 gene expression, increase: 8 fold
Liver (caudate); 5%
  liver Acox1 gene expression: increase
  liver Cd36 gene expression, increase: 6.5 fold
  liver Ehhadh gene expression, increase: 8.8 fold
  liver Fabp1 gene expression: increased
  liver Pltp gene expression: increase
  liver Pparγ expression: increasing
  liver Pparδ expression: decreasing
  liver Serpine1 gene expression, increase: 11.3 fold
[3]
  urine PFAS concentration: 5600 µg/mL
